Test system: Fibroblast
Assay: Multiplex assay against human fibroblast
Format: toxicity, cell-based
Procedure, shortened: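 Values for tubulin, mitochondrial-mass and membrane-permeability phenotypes are per cents of cells with healthy nuclei. These cells were identified by CellPathfinder machine-learning gating of live cells that had been stained at seeding with Hoechst33342, BioTracker Green Microtubule Cytoskeleton Dye, MitoTracker Red and Annexin V Alexa Fluor 680 and imaged on a CQ1 microscope at 37°C and 5% CO2 after compound addition. The gating first set Hoechst high-intensity objects apart from normal cells, then split normal cells into healthy, pyknosed or fragmented nuclei, and pyknosed cells into mitotic or apoptotic.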

[1] = 12 h, 1 µM, compound concentration 1 uM, replicate 1
[2] = 12 h, 1 µM, compound concentration 1 uM, replicate 2
[3] = 12 h, 10 µM, compound concentration 10 uM, replicate 1
[4] = 12 h, 10 µM, compound concentration 10 uM, replicate 2
[5] = 24 h, 1 µM, compound concentration 1 uM, replicate 1
[6] = 24 h, 1 µM, compound concentration 1 uM, replicate 2
[7] = 24 h, 10 µM, compound concentration 10 uM, replicate 1
[8] = 24 h, 10 µM, compound concentration 10 uM, replicate 2
[9] = 48 h, 1 µM, compound concentration 1 uM, replicate 1
[10] = 48 h, 1 µM, compound concentration 1 uM, replicate 2
[11] = 48 h, 10 µM, compound concentration 10 uM, replicate 1
[12] = 48 h, 10 µM, compound concentration 10 uM, replicate 2

CC[C@H](C)C(=O)O[C@H]1C[C@@H](C)C=C2C=C[C@H](C)[C@H](CC[C@@H]3C[C@@H](O)CC(=O)O3)[C@H]21 [LOVASTATIN]
Population Apoptotic (%) [1]: 63%
Population Fragmented Nuclei (%) [1]: 33%
Population Healthy Nuclei (%) [1]: 35%
Population Hoechst High Intensity Objects (%) [1]: 13%
Population Membrane Permeable-Phenotype (%) [1]: 23%
Population Mitochondria Different-Phenotype (%) [1]: 14%
Population Mitotic Cells (%) [1]: 36%
Population Normal (%) [1]: 86%
Population Pyknosed Nuclei (%) [1]: 31%
Population Tubulin-Different-Phenotype (%) [1]: 42%
Total Cell Count [1]: 69
Population Apoptotic (%) [2]: 25%
Population Fragmented Nuclei (%) [2]: 22%
Population Healthy Nuclei (%) [2]: 68%
Population Hoechst High Intensity Objects (%) [2]: 11%
Population Membrane Permeable-Phenotype (%) [2]: 3%
Population Mitochondria Different-Phenotype (%) [2]: 6%
Population Mitotic Cells (%) [2]: 75%
Population Normal (%) [2]: 88%
Population Pyknosed Nuclei (%) [2]: 8%
Population Tubulin-Different-Phenotype (%) [2]: 3%
Total Cell Count [2]: 87
Population Apoptotic (%) [3]: 50%
Population Fragmented Nuclei (%) [3]: 33%
Population Healthy Nuclei (%) [3]: 45%
Population Hoechst High Intensity Objects (%) [3]: 13%
Population Membrane Permeable-Phenotype (%) [3]: 22%
Population Mitochondria Different-Phenotype (%) [3]: 13%
Population Mitotic Cells (%) [3]: 50%
Population Normal (%) [3]: 86%
Population Pyknosed Nuclei (%) [3]: 22%
Population Tubulin-Different-Phenotype (%) [3]: 42%
Total Cell Count [3]: 115
Population Apoptotic (%) [4]: 100%
Population Fragmented Nuclei (%) [4]: 4%
Population Healthy Nuclei (%) [4]: 90%
Population Hoechst High Intensity Objects (%) [4]: 8%
Population Membrane Permeable-Phenotype (%) [4]: 10%
Population Mitochondria Different-Phenotype (%) [4]: 12%
Population Mitotic Cells (%) [4]: 0%
Population Normal (%) [4]: 91%
Population Pyknosed Nuclei (%) [4]: 4%
Population Tubulin-Different-Phenotype (%) [4]: 20%
Total Cell Count [4]: 54
Population Apoptotic (%) [5]: 44%
Population Fragmented Nuclei (%) [5]: 36%
Population Healthy Nuclei (%) [5]: 47%
Population Hoechst High Intensity Objects (%) [5]: 11%
Population Membrane Permeable-Phenotype (%) [5]: 11%
Population Mitochondria Different-Phenotype (%) [5]: 15%
Population Mitotic Cells (%) [5]: 55%
Population Normal (%) [5]: 88%
Population Pyknosed Nuclei (%) [5]: 16%
Population Tubulin-Different-Phenotype (%) [5]: 38%
Total Cell Count [5]: 62
Population Apoptotic (%) [6]: 40%
Population Fragmented Nuclei (%) [6]: 22%
Population Healthy Nuclei (%) [6]: 70%
Population Hoechst High Intensity Objects (%) [6]: 9%
Population Membrane Permeable-Phenotype (%) [6]: 0%
Population Mitochondria Different-Phenotype (%) [6]: 4%
Population Mitotic Cells (%) [6]: 60%
Population Normal (%) [6]: 90%
Population Pyknosed Nuclei (%) [6]: 7%
Population Tubulin-Different-Phenotype (%) [6]: 4%
Total Cell Count [6]: 93
Population Apoptotic (%) [7]: 43%
Population Fragmented Nuclei (%) [7]: 26%
Population Healthy Nuclei (%) [7]: 48%
Population Hoechst High Intensity Objects (%) [7]: 14%
Population Membrane Permeable-Phenotype (%) [7]: 19%
Population Mitochondria Different-Phenotype (%) [7]: 10%
Population Mitotic Cells (%) [7]: 56%
Population Normal (%) [7]: 85%
Population Pyknosed Nuclei (%) [7]: 24%
Population Tubulin-Different-Phenotype (%) [7]: 28%
Total Cell Count [7]: 110
Population Apoptotic (%) [8]: 28%
Population Fragmented Nuclei (%) [8]: 8%
Population Healthy Nuclei (%) [8]: 79%
Population Hoechst High Intensity Objects (%) [8]: 7%
Population Membrane Permeable-Phenotype (%) [8]: 8%
Population Mitochondria Different-Phenotype (%) [8]: 4%
Population Mitotic Cells (%) [8]: 71%
Population Normal (%) [8]: 92%
Population Pyknosed Nuclei (%) [8]: 11%
Population Tubulin-Different-Phenotype (%) [8]: 23%
Total Cell Count [8]: 74
Population Apoptotic (%) [9]: 66%
Population Fragmented Nuclei (%) [9]: 55%
Population Healthy Nuclei (%) [9]: 39%
Population Hoechst High Intensity Objects (%) [9]: 9%
Population Membrane Permeable-Phenotype (%) [9]: 26%
Population Mitochondria Different-Phenotype (%) [9]: 0%
Population Mitotic Cells (%) [9]: 33%
Population Normal (%) [9]: 90%
Population Pyknosed Nuclei (%) [9]: 5%
Population Tubulin-Different-Phenotype (%) [9]: 39%
Total Cell Count [9]: 64
Population Apoptotic (%) [10]: 33%
Population Fragmented Nuclei (%) [10]: 17%
Population Healthy Nuclei (%) [10]: 73%
Population Hoechst High Intensity Objects (%) [10]: 7%
Population Membrane Permeable-Phenotype (%) [10]: 23%
Population Mitochondria Different-Phenotype (%) [10]: 6%
Population Mitotic Cells (%) [10]: 66%
Population Normal (%) [10]: 92%
Population Pyknosed Nuclei (%) [10]: 9%
Population Tubulin-Different-Phenotype (%) [10]: 23%
Total Cell Count [10]: 69
Population Apoptotic (%) [11]: 71%
Population Fragmented Nuclei (%) [11]: 58%
Population Healthy Nuclei (%) [11]: 33%
Population Hoechst High Intensity Objects (%) [11]: 20%
Population Membrane Permeable-Phenotype (%) [11]: 19%
Population Mitochondria Different-Phenotype (%) [11]: 3%
Population Mitotic Cells (%) [11]: 28%
Population Normal (%) [11]: 80%
Population Pyknosed Nuclei (%) [11]: 7%
Population Tubulin-Different-Phenotype (%) [11]: 29%
Total Cell Count [11]: 115
Population Fragmented Nuclei (%) [12]: 37%
Population Healthy Nuclei (%) [12]: 52%
Population Hoechst High Intensity Objects (%) [12]: 15%
Population Membrane Permeable-Phenotype (%) [12]: 14%
Population Mitochondria Different-Phenotype (%) [12]: 2%
Population Normal (%) [12]: 84%
Population Pyknosed Nuclei (%) [12]: 10%
Population Tubulin-Different-Phenotype (%) [12]: 34%
Total Cell Count [12]: 79

— ChEMBL document CHEMBL4689842, “EUbOPEN Chemogenomics Library wave 1” (2021)
